The values that follow come from PubChem BioAssay.

Activity calls are given as the source filed them.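 The calls were made as follows, unless noted: active = visually confirmed hit in the image check and inhibition above 20%; inconclusive = visually confirmed hit but inhibition not above 20%; inactive = no visual hit in the image check.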

The inhibition is the drop in the measured response relative to a control, in per cent.

The nature of assay [1]: inhibitors of TNFa-induced NFkB p65 translocation, primary screen, imaging, HUVEC, MLSMR starter and 10KST1 sets (AID 438;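 active = inhibition above 20% together with a positive visual image hit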;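 also: compound added about 3h40 before a 20 min TNFalpha stimulation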;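 as to inhibition: signal is the nuclear over cytoplasmic p65 intensity ratio per well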). As to conditions: HUVEC TNFa-induced p65 nuclear translocation; cell count: measured here: nuclei count (cytotoxicity indicator), at 2.08 µM; inhibition: at 2 µM, stronger effect = higher value, 0% TNFa-plus-vehicle, 100% no-TNFa wells.
Assay [2] can be described thus: inhibitors of mutant huntingtin aggregation, primary screen, imaging, exon1htt(103Q)mCFP cells, high-content imaging (AID 483;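 active = visual image review flags a hit and inhibition of aggregation exceeds 20%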;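 also: compound exposure lasted 3 days before fixation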;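 as to nuclei count: percent of the per-plate median nuclei count of sample wells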). As to conditions: exon1htt(103Q)mCFP cell line, aggregate imaging, at 2 µM; inhibition of aggregation: stronger effect = higher value; nuclei count: measured here: cell count, toxicity.
Assay [3] is described as follows: inhibitors of E-selectin induction by TNFa, primary screen, imaging, HUVEC, immunofluorescence, MLSMR starter and 10KST1 sets (AID 487).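 As to inhibition: signal is fraction of cell area covered by stained E-selectin grains.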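 As to nuclei count: 100% = median nuclei count of all wells on the same plate.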 To be noted: HUVEC TNFalpha-induced E-selectin immunofluorescence imaging, at 2 µM; inhibition: stronger effect = higher value; nuclei count: measured here: cell number, toxicity.
The target of assay [4] is Voltage-gated potassium channel subunit beta-2 (Rattus norvegicus) (UniProt P62483). Description: KvBeta enzyme negative modulators, primary screen, biochemical, NADPH fluorescence (AID 622;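 active = fluorescence slope higher than the sample average by over 3 SD, cut at about -0.22 in these data, passing the limit was not always enough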;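 also: slope of raw intensity against log time taken from 70 to 1610 s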). As to conditions: recombinant KvBeta, 4-cyanobenzaldehyde reduction, at 10 µM, stronger effect = higher value.
Voltage-gated potassium channel subunit beta-2 (Rattus norvegicus), sequence (P62483 whole entry, looked up): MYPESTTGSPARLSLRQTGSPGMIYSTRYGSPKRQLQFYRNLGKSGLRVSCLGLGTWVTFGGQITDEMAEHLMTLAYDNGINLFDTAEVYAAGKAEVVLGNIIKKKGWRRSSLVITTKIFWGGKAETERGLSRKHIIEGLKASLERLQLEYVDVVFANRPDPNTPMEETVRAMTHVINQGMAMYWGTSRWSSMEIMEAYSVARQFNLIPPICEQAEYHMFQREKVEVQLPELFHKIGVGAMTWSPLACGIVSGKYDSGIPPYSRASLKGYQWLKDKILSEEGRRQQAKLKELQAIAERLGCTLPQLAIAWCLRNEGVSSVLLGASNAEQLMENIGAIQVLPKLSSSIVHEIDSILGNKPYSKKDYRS
Assay [5] has the same target. Description: KvBeta positive modulators, primary screen, biochemical, NADPH fluorescence (AID 623;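 active = NADPH fluorescence slope more negative than the mean of all samples by about 3 SD, 99.7% confidence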;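 also: fluorescence intensity change per second fitted from 20 to 320 s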). As to conditions: Recombinant KvBeta, NADPH fluorescence decrease slope, 10 min; at 10 µM; stronger effect = lower value.
The target in assay [6] is Muscarinic acetylcholine receptor M4 (Homo sapiens) (UniProt P08173). Description: compounds altering M4/GIRK thallium flux, either direction, primary screen, M4 allosteric agonist project, cell-based, HEK293 M4/GIRK, BTC-AM (AID 625;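 active = fluorescence slope after compound addition differing from the mean of all tested samples at 99.7% confidence, mostly higher but some lower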;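 also: thallium influx through GIRK channels coupled to M4 in HEK293 cells with BTC-AM dye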). As to conditions: at 10 µM, actives lie on both sides. The gist of the method: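 Material – HEK293 cells with M4 receptor and GIRK channels · Buffer or medium – pH 7.3 thallium assay buffer · Doses – one dose, 10 µM final · Timing – cells overnight at 37 °C, BTC-AM loading 1 h, reads 2 min total · Measured by – kinetic fluorescence with BTC-AM dye · Controls – carbachol and DMSO controls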
Muscarinic acetylcholine receptor M4 (Homo sapiens), sequence (P08173 whole entry, looked up): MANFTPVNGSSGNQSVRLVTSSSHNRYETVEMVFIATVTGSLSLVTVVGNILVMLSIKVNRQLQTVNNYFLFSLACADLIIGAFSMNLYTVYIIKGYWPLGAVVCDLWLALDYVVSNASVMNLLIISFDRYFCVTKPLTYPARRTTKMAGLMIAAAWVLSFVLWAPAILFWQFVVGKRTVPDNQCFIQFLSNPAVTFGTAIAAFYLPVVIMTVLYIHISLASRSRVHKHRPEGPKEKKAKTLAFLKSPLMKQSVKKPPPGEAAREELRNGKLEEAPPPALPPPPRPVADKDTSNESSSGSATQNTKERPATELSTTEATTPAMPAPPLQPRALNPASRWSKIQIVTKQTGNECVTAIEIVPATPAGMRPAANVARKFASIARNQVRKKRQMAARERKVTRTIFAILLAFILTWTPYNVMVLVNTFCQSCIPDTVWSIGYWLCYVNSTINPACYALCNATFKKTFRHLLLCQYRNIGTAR

The nature of assay [7]: inhibitors of Sendai virus-induced IRF3 signaling, primary screen, TLR/RLR signaling modifier project, cell-based, Sendai virus stimulus, luciferase, 10K MLSCN set (AID 602276;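 active = inhibition at or above 50% at 10 µM; inactive = inhibition below 50%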;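 also: firefly luciferase from ISG56 promoter only with Renilla not read in this screen; 0% = Sendai virus plus DMSO and 100% = medium plus DMSO without virus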). To be noted: HEK293 RL24 IRF3 luciferase reporter, at 10 µM, stronger effect = higher value.
Assay [8] in a line: inhibitors of poly I:C-induced TLR3 signaling, primary screen, cell-based, poly I:C stimulus, luciferase, 10K MLSCN set (AID 602277;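 active = inhibition of the reporter signal at or above 50%; inactive = inhibition below 50%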). To be noted: HEK293-TLR3 RL24 IRF3 luciferase reporter, at 10 µM, stronger effect = higher value. Background: A reporter such as luciferase makes a cellular process visible.

`CCOC(=O)C(CC)(CCC(=O)O)c1csc(N)n1` (centres undefined): the cell count in assay [1] was 518. In addition, the inhibition in assay [1] is 9.6% (inactive); in assay [3], 14.4% (inactive); in assay [7], 13.6% (inactive); in assay [8], 18% (inactive). For the same molecule, the inhibition of aggregation in assay [2] was -2.8% (inactive). The nuclei count in assay [2] was found to be 91.6%; in assay [3] it was 98.1%. Besides, the fluorescence slope was -0.518 (inactive) in assay [4] and 0.00527 (inactive) in assay [6]. The NADPH fluorescence slope in assay [5] is -3.9e-05 (inactive).
With `O=S(=O)(c1ccc(OCC(O)CN2CCc3ccccc3C2)cc1)N1CCOCC1` (centres undefined), in assay [1], the cell count amounted to 749. The inhibition was 1.6% (inactive) in assay [1], -51.2% (inactive) in assay [3], 15.9% (inactive) in assay [7] and 26.7% (inactive) in assay [8]. Moreover, the inhibition of aggregation in assay [2] is 6.1% (inactive). Further, the nuclei count in assay [2] amounted to 114%; in assay [3] it was 132%. Also, the fluorescence slope in assay [4] is -0.549 (inactive); in assay [6], 0.00569 (inactive). In addition, the NADPH fluorescence slope in assay [5] is 1.9e-05 (inactive).
In the case of `CC(C)C1N=C2c3ccccc3N=C(SCC(=O)NCCc3ccc(S(N)(=O)=O)cc3)N2C1=O` (centres undefined), the cell count in assay [1] came out at 566. Also, the inhibition in assay [1] is -3.4% (inactive); in assay [3], -121% (inactive); in assay [7], 22% (inactive); in assay [8], 22% (inactive). In assay [2], the inhibition of aggregation was 7.3% (inactive). Further, the figures for the nuclei count in assay [2] and in assay [3] were 60.1% and 110%, respectively. Besides, the fluorescence slope in assay [4] was -0.598 (inactive); in assay [6] it was 0.00596 (inactive). In addition, the NADPH fluorescence slope in assay [5] is -3.3e-05 (inactive).
On to `COC(=O)c1ccc(-c2ccc(CNCC(O)c3ccccc3)o2)cc1` (centres undefined), for which, in assay [1], the cell count is 400. Further, the inhibition in assay [1] is 3.2% (inactive); in assay [3], -27.1% (inactive); in assay [7], 13.2% (inactive); in assay [8], 13.8% (inactive). Further, in assay [2], the inhibition of aggregation is -6% (inactive). The nuclei count in assay [2] is 111%; in assay [3] it was 115%. In addition, the fluorescence slope in assay [4] was -0.313 (inactive); in assay [6], 0.00598 (inactive). Further, in assay [5], the NADPH fluorescence slope is -1.1e-05 (inactive).
Consider `O=C(Nc1ccc(N2CCCC2=O)cc1)c1cccc(F)c1`, for which, in assay [1], the cell count came to 226. The inhibition in assay [1] is -5.9% (inactive); in assay [3], -11.4% (inactive); in assay [7], -49% (inactive); in assay [8], -122% (inactive). For the same molecule, the inhibition of aggregation in assay [2] is 15.3% (inactive). Moreover, the nuclei count in assay [2] came to 90.3%; in assay [3] it was 71.5%. Further, the fluorescence slope in assay [4] is -0.461 (inactive); in assay [6], 0.00447 (inactive). Besides, the NADPH fluorescence slope in assay [5] is 2e-05 (inactive).
In the case of `COc1ccccc1-n1c(C)nnc1SCC(N)=O`, the cell count in assay [1] came to 382. In addition, the inhibition in assay [1] is 6.2% (inactive); in assay [3], -49.7% (inactive); in assay [7], 17.4% (inactive); in assay [8], 22.3% (inactive). Besides, the inhibition of aggregation in assay [2] was 7.3% (inactive). Besides, the nuclei count came out at 100% in assay [2] and 103% in assay [3]. Also, the fluorescence slope is -0.521 (inactive) in assay [4] and 0.00439 (inactive) in assay [6]. The NADPH fluorescence slope in assay [5] is -1.4e-05 (inactive).
In the case of `Cc1nnc(C)c2c(C)n(-c3ccc(Br)cc3)c(C)c12`, the cell count in assay [1] was found to be 305. Moreover, the inhibition was 2.5% (inactive) in assay [1], -47.7% (inactive) in assay [3], 18% (inactive) in assay [7] and 27.9% (inactive) in assay [8]. Moreover, in assay [2], the inhibition of aggregation is -3.9% (inactive). The nuclei count was 104% in assay [2] and 111% in assay [3]. In addition, the fluorescence slope in assay [4] was -0.497 (inactive); in assay [6], 0.00472 (inactive). Also, the NADPH fluorescence slope in assay [5] is -4.6e-05 (inactive).
As for `CCNC(=O)c1ccc(NS(=O)(=O)c2ccccc2)cc1`, the cell count in assay [1] came out at 340. Moreover, the inhibition is -4.8% (inactive) in assay [1], -44.8% (inactive) in assay [3], 13.3% (inactive) in assay [7] and 12.4% (inactive) in assay [8]. Besides, the inhibition of aggregation in assay [2] was 16% (inactive). Moreover, the nuclei count in assay [2] stood at 123%; in assay [3] it was 102%. The fluorescence slope is -0.551 (inactive) in assay [4] and 0.00291 (inactive) in assay [6]. In assay [5], the NADPH fluorescence slope was -0.000105 (inactive).
Regarding `COc1ccc(S(=O)(=O)n2ccnc2)c2cccnc12`, in assay [1], the cell count came to 442. The inhibition in assay [1] was -21.1% (inactive); in assay [3], 20.6% (inactive); in assay [7], 0.31% (inactive); in assay [8] it was 8.74% (inactive). Also, the inhibition of aggregation in assay [2] is 1% (inactive). The nuclei count in assay [2] stood at 82%; in assay [3], 85.1%. The fluorescence slope in assay [4] is -0.358 (inactive); in assay [6] it was 0.00671 (inactive). For the same molecule, the NADPH fluorescence slope in assay [5] was 7.3e-05 (inactive).
Take `CCCn1c(NCc2ccc3c(c2)OCO3)nc2ccccc21`: in assay [1], the cell count worked out at 650. For the same molecule, the inhibition is -6.8% (inactive) in assay [1], 32% (inactive) in assay [3], -9.91% (inactive) in assay [7] and -7.89% (inactive) in assay [8]. In assay [2], the inhibition of aggregation is 2.4% (inactive). Besides, the nuclei count came out at 97.6% in assay [2] and 93.5% in assay [3]. Besides, the fluorescence slope is -0.537 (inactive) in assay [4] and 0.00348 (inactive) in assay [6]. The NADPH fluorescence slope in assay [5] was -5.7e-05 (inactive).
`O=C(CSc1nnc(Cn2nnc(-c3ccccc3)n2)n1-c1ccccc1)Nc1ccc(F)cc1`: in assay [1], the cell count was determined as 626. Further, the inhibition in assay [1] is -9.3% (inactive); in assay [3], -114% (inactive); in assay [7], 10.9% (inactive); in assay [8] it was 14.9% (inactive). The inhibition of aggregation in assay [2] is -10.3% (inactive). Further, the nuclei count amounted to 101% in assay [2] and 111% in assay [3]. Moreover, the fluorescence slope is -0.573 (inactive) in assay [4] and 0.00351 (inactive) in assay [6]. In addition, in assay [5], the NADPH fluorescence slope was -6e-05 (inactive).
For `CC(C)CNC(=O)c1ccccc1NC(=O)CN(c1ccc2c(c1)OCCO2)S(C)(=O)=O`, the cell count in assay [1] was found to be 330. For the same molecule, the inhibition in assay [1] is 6% (inactive); in assay [3], -0.7% (inactive); in assay [7] it was 0.301% (inactive); in assay [8] it was 0.167% (inactive). Also, in assay [2], the inhibition of aggregation is -12.9% (inactive). Besides, the values for the nuclei count in assay [2] and in assay [3] were 97.5% and 105%, respectively. Also, the fluorescence slope in assay [4] was -0.574 (inactive); in assay [6], 0.00389 (inactive). The NADPH fluorescence slope in assay [5] is 2.6e-05 (inactive).
On to `O=C(CNS(=O)(=O)c1ccc(Br)s1)N1CCN(c2ncccn2)CC1`, for which the cell count in assay [1] was 352. Further, the inhibition in assay [1] is 2.7% (inactive); in assay [3], -48.3% (inactive); in assay [7] it was -5.84% (inactive); in assay [8], -10.7% (inactive). Moreover, the inhibition of aggregation in assay [2] was 13.7% (inactive). Besides, the nuclei count in assay [2] stood at 101%; in assay [3], 86.3%. For the same molecule, the fluorescence slope was -0.532 (inactive) in assay [4] and 0.00447 (inactive) in assay [6]. Also, the NADPH fluorescence slope in assay [5] is -0.000106 (inactive).
With `CCOC(=O)C1CCN(c2c(NCCCN(CC)c3ccccc3)c(=O)c2=O)CC1`, the cell count in assay [1] turned out to be 266. Also, the inhibition in assay [1] was 5.2% (inactive); in assay [3], -20.2% (inactive); in assay [7], 2.28% (inactive); in assay [8] it was 9.33% (inactive). Moreover, the inhibition of aggregation in assay [2] was 8.3% (inactive). For the same molecule, the nuclei count in assay [2] amounted to 97.6%; in assay [3], 95.4%. Further, the fluorescence slope in assay [4] was -0.43 (inactive); in assay [6], 0.00476 (inactive). The NADPH fluorescence slope in assay [5] is -0.000398 (inactive).
